In ChEMBL document CHEMBL2062450, “New cytosine derivatives as inhibitors of DNA methylation” (Eur J Med Chem, 2012) one finds inhibition, Ki and IC50 data, which are given here for 30 molecules.

By inhibition is commonly meant the drop in the measured response relative to a control, in per cent. As a reminder, the pKi is the Ki on a negative log10 scale, so that one unit is a factor of ten. A lower pKi goes with a high Ki. A word on the pIC50: it is the negative decadic logarithm of the IC50, by convention in mol/L.

Experiment [1] addresses T1, DNA (cytosine-5)-methyltransferase 1 (Homo sapiens, UniProt P26358). In words: Inhibition of DNMT1 in human HeLa cell nuclear extract assessed as methylated substrate level at 100 uM by ELISA.
Experiment [2] concerns the target T2, Orphan methyltransferase M.SssI (Spiroplasma monobiae, UniProt P15840). In words: Competitive inhibition of Spiroplasma sp. MQ1 SssI methyltransferase using pUC18 as substrate measured for 10 mins by Dixon plot analysis. The gist of the method:
(§1)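 M.SssI reaction in 10 mM Tris-HCl pH 7.9 with 50 mM NaCl, 10 mM DTT, 2 mM [3H]CH3-SAM, 1 U enzyme and pUC18 plasmid (0.1, 0.5 or 1 µg). Run at 37 °C for 1, 3, 5 and 10 min with inhibitor present to get initial rates V0 (nM/min). Ki taken from Dixon plot. Reactions repeated twice.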

Experiment [3] has as its system HEK293. In words: Inhibition of DNA methylation in human HEK293 cells assessed as reduction of 5-methylcytosine level using [gamma-32P]ATP after 72 hrs. Type of experiment: cell-based. To be noted: HEK293, 72 h. The gist of the method: (§2)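 HeLa (RPMI-1640) and HEK293 (DMEM) cells, medium with 10% FBS, antibiotics and vitamin mix. Seeded at 1.25 × 10⁵ per well and exposed 72 h at 37 °C, 5% CO2 to 1, 10 or 100 µM. DNA digested with micrococcal nuclease and spleen phosphodiesterase, then 5'-labelled with [γ-32P]ATP and T4 polynucleotide kinase. 3'-phosphate removed with nuclease P1. Nucleotides resolved by 2D cellulose TLC. Methylation given as m5C/(m5C+dC+dT) × 100.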

Experiment [4] addresses T1, DNA (cytosine-5)-methyltransferase 1. In words: Inhibition of DNMT1 in human HeLa cells assessed as 2'-deoxyguanosine phosphate level by two-dimensional thin layer chromatography analysis. It is filed as cell-based. The gist of the method:
as §2

For experiment [5] the target is unchanged. In words: Inhibition of DNMT1 in human HeLa cell nuclear extract assessed as methylated substrate level by ELISA. A general note: ELISA stands for enzyme-linked immunosorbent assay.
The target is the same in experiment [6]. In words: Inhibition of DNMT1 in human HeLa cells assessed as 2'-deoxycytosine phosphate level by two-dimensional thin layer chromatography analysis. It is filed as cell-based. The gist of the method:
as §2

The target of experiment [7] is T2, Orphan methyltransferase M.SssI. In words: Inhibition of Spiroplasma sp. MQ1 SssI methyltransferase-mediated DNA cytosine methylation using pUC18 as substrate and [3H]CH3-SAM measured up to 10 mins. The gist of the method:
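Tritium-incorporation assay with SssI methyltransferase, pUC18 plasmid (0.1–1 µg) and 2 mM [3H]CH3-SAM. Buffer is 10 mM Tris-HCl pH 7.9, 50 mM NaCl, 10 mM DTT. Sampled at 1, 3, 5 and 10 min at 37 °C to give initial velocity V0. Reactions done twice.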

The target in experiment [8] is T1, DNA (cytosine-5)-methyltransferase 1. In words: Inhibition of DNMT1 in human HeLa cell nuclear extract assessed as methylated substrate level at 10 uM by ELISA. The gist of the method:
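HeLa nuclear extract (cells grown to 80% confluency; protein by Bradford) with hemimethylated DNA substrate, incubated 1 h with or without inhibitor. Methylated product detected by ELISA with anti-5-methylcytosine antibody, colorimetric read-out at 450 nm. Each experiment repeated twice.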

Experiment [9] shares this target. In words: Inhibition of DNMT1 in human HeLa cells assessed as 2'-deoxytymidine phosphate level by two-dimensional thin layer chromatography analysis. Type of experiment: cell-based. The method in brief: as §2
Experiment [10] relates to HeLa. In words: Inhibition of DNA methylation in human HeLa cells assessed as reduction of 5-methylcytosine level using [gamma-32P]ATP after 72 hrs. Type of experiment: functional, cell-based. The method in brief: as §2
The target in experiment [11] is T1, DNA (cytosine-5)-methyltransferase 1. In words: Inhibition of DNMT1 in human HeLa cells assessed as 2'-deoxyadenosine phosphate level by two-dimensional thin layer chromatography analysis. Type of experiment: cell-based. To be noted: in the assay text read “5-methylcytosine level” for “2'-deoxyadenosine phosphate level”. The gist of the method:
as §2

For experiment [12] the target is unchanged. In words: Inhibition of DNMT1 in human HeLa cells assessed as 5-methyl-2'-deoxycytosine phosphate level by two-dimensional thin layer chromatography analysis. Type of experiment: cell-based. The gist of the method:
as §2

Experiment [13] deals with T2, Orphan methyltransferase M.SssI. In words: Non-competitive inhibition of Spiroplasma sp. MQ1 SssI methyltransferase using pUC18 as substrate measured for 10 mins by Dixon plot analysis. The method in brief:
as §1

The target is the same in experiment [14]. In words: Uncompetitive inhibition of Spiroplasma sp. MQ1 SssI methyltransferase using pUC18 as substrate measured for 10 mins by Cornish-Bowden's plot analysis. Also noted: […]. The method in brief:
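M.SssI reaction in 10 mM Tris-HCl pH 7.9 with 50 mM NaCl, 10 mM DTT, 2 mM [3H]CH3-SAM, 1 U enzyme and pUC18 (0.1, 0.5 or 1 µg). Run at 37 °C for 1–10 min to get V0. Ki' obtained by Cornish-Bowden method, plotting S/V against inhibitor concentration. Duplicates.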

pIC50, pKi: −log10 of the molar value. Active and inactive are the calls of the source. No cut-off for these calls is given here.

T1 sequence (P26358 whole entry): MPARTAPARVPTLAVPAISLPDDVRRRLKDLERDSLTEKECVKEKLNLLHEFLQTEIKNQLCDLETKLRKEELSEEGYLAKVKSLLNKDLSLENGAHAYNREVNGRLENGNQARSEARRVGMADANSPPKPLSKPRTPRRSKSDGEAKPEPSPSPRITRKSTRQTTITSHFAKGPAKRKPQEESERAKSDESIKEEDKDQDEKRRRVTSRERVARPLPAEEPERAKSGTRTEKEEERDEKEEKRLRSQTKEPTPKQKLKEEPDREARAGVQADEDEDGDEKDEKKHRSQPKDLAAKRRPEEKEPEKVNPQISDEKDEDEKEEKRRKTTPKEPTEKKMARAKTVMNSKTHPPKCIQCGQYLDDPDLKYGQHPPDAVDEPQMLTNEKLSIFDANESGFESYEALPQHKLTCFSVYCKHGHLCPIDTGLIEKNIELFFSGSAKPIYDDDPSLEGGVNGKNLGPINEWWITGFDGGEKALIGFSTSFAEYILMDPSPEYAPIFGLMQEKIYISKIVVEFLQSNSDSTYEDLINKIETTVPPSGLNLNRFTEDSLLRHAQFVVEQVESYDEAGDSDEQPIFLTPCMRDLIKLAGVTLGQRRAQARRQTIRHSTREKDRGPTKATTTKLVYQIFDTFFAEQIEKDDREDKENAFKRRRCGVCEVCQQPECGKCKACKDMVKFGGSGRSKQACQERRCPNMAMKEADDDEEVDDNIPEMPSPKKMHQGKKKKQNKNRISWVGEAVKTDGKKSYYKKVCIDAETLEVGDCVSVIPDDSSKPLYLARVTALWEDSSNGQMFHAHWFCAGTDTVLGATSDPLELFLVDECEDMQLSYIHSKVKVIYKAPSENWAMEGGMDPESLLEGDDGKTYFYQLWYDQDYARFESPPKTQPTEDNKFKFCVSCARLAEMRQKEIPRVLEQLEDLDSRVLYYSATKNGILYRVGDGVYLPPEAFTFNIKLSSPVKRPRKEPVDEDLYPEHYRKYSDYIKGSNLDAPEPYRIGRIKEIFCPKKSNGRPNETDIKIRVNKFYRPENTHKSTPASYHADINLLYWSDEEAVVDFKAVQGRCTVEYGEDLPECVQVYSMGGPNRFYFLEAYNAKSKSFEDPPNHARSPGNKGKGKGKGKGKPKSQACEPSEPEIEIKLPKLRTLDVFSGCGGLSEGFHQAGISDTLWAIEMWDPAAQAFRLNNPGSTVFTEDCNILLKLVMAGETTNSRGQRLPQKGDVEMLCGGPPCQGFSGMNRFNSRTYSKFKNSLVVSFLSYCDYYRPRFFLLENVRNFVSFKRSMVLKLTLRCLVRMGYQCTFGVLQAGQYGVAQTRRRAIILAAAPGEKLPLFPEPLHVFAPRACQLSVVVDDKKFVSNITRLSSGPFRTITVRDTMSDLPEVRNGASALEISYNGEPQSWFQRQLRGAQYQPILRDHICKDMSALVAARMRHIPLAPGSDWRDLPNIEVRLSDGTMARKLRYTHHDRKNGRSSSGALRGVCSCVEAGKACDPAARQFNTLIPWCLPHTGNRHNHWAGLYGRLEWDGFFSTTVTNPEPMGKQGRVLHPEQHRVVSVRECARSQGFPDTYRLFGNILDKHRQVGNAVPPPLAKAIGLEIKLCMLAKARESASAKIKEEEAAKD
T2 sequence (P15840 whole entry): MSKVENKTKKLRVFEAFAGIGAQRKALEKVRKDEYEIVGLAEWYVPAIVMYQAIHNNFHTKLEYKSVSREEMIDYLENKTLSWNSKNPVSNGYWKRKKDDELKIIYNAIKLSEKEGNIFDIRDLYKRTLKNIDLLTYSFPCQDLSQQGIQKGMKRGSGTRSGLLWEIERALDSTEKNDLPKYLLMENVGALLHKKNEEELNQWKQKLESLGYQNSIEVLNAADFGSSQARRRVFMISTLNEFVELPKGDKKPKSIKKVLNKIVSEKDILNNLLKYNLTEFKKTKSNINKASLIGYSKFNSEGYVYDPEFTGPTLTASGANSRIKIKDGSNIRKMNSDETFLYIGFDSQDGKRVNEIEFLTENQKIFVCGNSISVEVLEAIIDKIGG

On to `O=C(O)[C@H](Cc1c[nH]c2ccccc12)N1C(=O)c2ccccc2C1=O`, for which the inhibition in [1] came to 11%. The molecule also showed a pKi in [2] of 6.64.
For the molecule `O=c1nc(NCc2ccccc2)c(CO)c[nH]1`, the pKi in experiment [2] is 3.87.
As to `O=C1N=C(NCc2ccco2)NCN1`, the pIC50 in experiment [3] is 4.12; in [5], 4.66; in experiment [7] it was 5.56; in experiment [10], 4.59. Besides, the inhibition result in [4], in [6], in experiment [9], in experiment [11] and in [12] was “Active” in each case. For the same molecule, the values for the inhibition entry in experiment [5] and in experiment [8] were “Dose-dependent effect” and 55%, respectively. This molecule also showed a pKi in experiment [2] of 6.15.
In the case of `CC(=O)OCc1c[nH]c(=O)nc1NCc1ccco1`, the pKi in experiment [2] was 4.30.
Still for that read-out and setting: the value for `O=c1nc(NCc2ccc(CO)o2)cc[nH]1` was 3.15.
Take `O=c1nc(NCc2ccccc2)cc[nH]1`: the figures for the pIC50 in experiment [3] and in experiment [10] were below 4.00 and 4.51, respectively. Further, the inhibition entry in experiment [4], in [6], in experiment [9], in experiment [11] and in experiment [12] was “Active” throughout. The pKi in experiment [2] was 5.00.
`O=c1nc(NCc2ccco2)cc[nH]1` had a pKi in experiment [2] of 4.15.
For `O=c1nc(NCc2ccccc2[N+](=O)[O-])cc[nH]1`, the pKi in experiment [13] is 2.19.
On to `CCNc1cc[nH]c(=O)n1`, for which, in [14], the pKi was 2.22.
In turn, `O=c1nc(NCc2cccnc2)cc[nH]1` gave a pKi in experiment [2] of 3.40.
As to `CCC/C=N/c1cc[nH]c(=O)n1`, the pKi in [14] is 3.10.
Take `O=c1nc(NCc2ccco2)ccn1[C@H]1C[C@H](O)[C@@H](CO)O1`: the pKi in [2] is 3.77.
With `CCCCNCc1c[nH]c(=O)nc1NCc1ccco1`, in experiment [2], the pKi was 3.02.
Same read-out and setting: the value for `CC(=O)OCc1c[nH]c(=O)nc1NCc1ccccc1` was 4.64.
Regarding `C/C=N/c1cc[nH]c(=O)n1`, the pKi in experiment [14] is 2.25.
Turning to `O=Cc1cnc(=O)[nH]c1NCc1ccccc1`, the pKi in [2] was 4.46.
With `Cc1cn([C@H]2C[C@H](O)[C@@H](CO)O2)c(=O)nc1NCc1ccco1`, in [2], the pKi is 3.60.
Still for that read-out and setting: the value for `Cc1ccc(CNc2cc[nH]c(=O)n2)cc1` was 4.59.
With `O=c1nc(NCc2ccco2)c(CO)c[nH]1`, the pKi in [2] was 3.36.
For `O=C(O[C@@H]1Cc2c(O)cc(O)cc2O[C@@H]1c1cc(O)c(O)c(O)c1)c1cc(O)c(O)c(O)c1` [EPIGALOCATECHIN GALLATE], the inhibition in [8] amounted to 42%. Moreover, the pKi in experiment [2] was 7.55.
Regarding `Cc1c[nH]c(=O)nc1NCc1ccccc1`, the pKi in experiment [2] was 5.44.
On the same count and under the same terms, to `O=Cc1c[nH]c(=O)nc1NCc1ccco1` belongs 4.08.
For the molecule `Cc1c[nH]c(=O)nc1NCc1ccco1`, the pIC50 in [3] is below 4.00; in experiment [10], 4.06. Also, in [2], the pKi was 4.82.
Regarding `O=c1ncc(CS(=O)(=O)O)c(NCc2ccco2)[nH]1`, the pKi in [2] was 3.95.
In experiment [14], `CCCCNc1ccnc(=O)[nH]1` gave a pKi of 3.00.
Still for that read-out and setting: to `CC/C=N/c1cc[nH]c(=O)n1` belongs 2.47.
In turn, `Nc1nc[nH]c(=O)n1` gave a pKi in [2] of 2.26.
On the same count and under the same terms, the value for `Cc1ccc(S(=O)(=O)Nc2cc[nH]c(=O)n2)cc1` was 3.26; that for `O=c1ncc(CS(=O)(=O)O)c(NCc2ccccc2)[nH]1` was 4.48; that for `O=C1N=C(NCc2ccccc2)NCN1` was 4.70.
